VIM-2 inhibitor = blocks Pseudomonas aeruginosa VIM-2 metallo-beta-lactamase | AID 1527 | inhibition, % at 5.6 µM | hit rate 0.89% among 290,000 | purified VIM-2, nitrocefin hydrolysis, epi-absorbance fluorescence;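 active = inhibition above the mean of all tested compounds plus 3 SD, cutoff set per screening run, cut at about 7.5% in these data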;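 note: red hydrolysis product quenches plate fluorescence so inhibitors raise well fluorescence; 0% = enzyme with DMSO and 100% = DMSO without enzyme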
MEKK3 PB1 HTS = modulators (inhibitors or enhancers) of MEK5 binding to human MEKK3 PB1 domain; Q99759; bead-based flow cytometry, Alexa488-MEK5 binding to MEKK3; actives lie on both sides; 0 = blocked by unlabeled MEK5, 100 = vehicle; binding response (% of control), % at 10 µM; hit rate 1.4% among 290,000;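 active = binding response more than 3 SD above or below the average of its plate-row segment, actives on both sides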;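 note: Alexa488 bead fluorescence after subtracting the streptavidin-only scavenger bead signal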
Target sequence (Q99759 whole entry, looked up, the tested form may be a part): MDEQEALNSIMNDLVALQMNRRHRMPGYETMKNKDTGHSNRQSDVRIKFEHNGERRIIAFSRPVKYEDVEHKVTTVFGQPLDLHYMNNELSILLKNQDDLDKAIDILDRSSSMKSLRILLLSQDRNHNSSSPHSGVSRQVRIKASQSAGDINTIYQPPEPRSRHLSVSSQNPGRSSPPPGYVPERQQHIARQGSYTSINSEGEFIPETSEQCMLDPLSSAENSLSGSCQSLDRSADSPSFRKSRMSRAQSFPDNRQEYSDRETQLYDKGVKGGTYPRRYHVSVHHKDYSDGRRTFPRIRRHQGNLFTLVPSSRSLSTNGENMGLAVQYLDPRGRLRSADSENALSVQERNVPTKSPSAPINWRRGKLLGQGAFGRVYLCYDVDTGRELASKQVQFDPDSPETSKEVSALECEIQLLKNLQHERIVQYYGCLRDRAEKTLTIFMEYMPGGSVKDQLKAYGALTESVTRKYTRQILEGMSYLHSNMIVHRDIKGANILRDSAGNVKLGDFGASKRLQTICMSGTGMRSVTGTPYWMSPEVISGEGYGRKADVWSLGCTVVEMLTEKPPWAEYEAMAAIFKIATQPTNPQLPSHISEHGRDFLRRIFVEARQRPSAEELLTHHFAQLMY
MEKK2 mut-MEK5 = signal of MEK5 binding to mutant human MEKK2 PB1 domain | bead flow cytometry, Alexa488-MEK5 binding to MEKK2 mutant | percent response, % at 10 µM | hit rate 0.35% among 290,000 | AID 1530; in the data active = percent response above about 24%, passing the limit was not always enough
IMP-1 inhibitor = inhibitors of Pseudomonas aeruginosa IMP-1 metallo-beta-lactamase | purified IMP-1, nitrocefin hydrolysis, epi-absorbance fluorescence | inhibition, % at 5.6 µM | hit rate 0.45% among 290,000;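 active = inhibition above the mean plus 3 SD of all compounds in the same screening run, cut at about 4.5% in these data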;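 note: 0% = IMP-1 with DMSO and 100% = DMSO wells lacking enzyme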
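System: purified recombinant IMP-1 beta-lactamase. Medium: Zinc- and detergent-supplemented HEPES buffer, pH 7.1. Compound: one 5.6 µM dose […]. Schedule: 15 min preincubation plus 25 min reaction at 25 °C. Technique: Epi-absorbance fluorescence, 480 nm excitation, 530 nm emission.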
MEKK2 WT-MEK5 = raises or lowers MEK5 binding to wildtype human MEKK2 PB1 domain | Q9Y2U5 | bead flow cytometry, Alexa488-MEK5 binding to MEKK2 WT; actives lie on both sides | binding response (% of control), % at 10 µM | hit rate 1.1% among 290,000; in the data active = binding response below about 67% or above about 130%
An asterisk follows results filed as active; . = no result shown; [ ] = remark or other dose. The list is not random: actives were taken first. Their share in the collection is about 3.4%.

SMILES	VIM-2 inhibitor	MEKK3 PB1 HTS	MEKK2 mut-MEK5	IMP-1 inhibitor	MEKK2 WT-MEK5
COc1cc(N2CCCC2)c(OC)cc1/C=C(/C#N)c1cccc(F)c1	-1	97	155*	-3	101
COC(=O)C1=C(Nc2ccccc2NC(=O)CCCC(=O)O)CSC1	1	88	-9	4.5*	93
CCCn1c(-c2ccc(F)cc2)n[nH]c1=S	10*	83	-11	-4	81
O=C(O)C1Nc2c(O)cccc2C2C=CCC12 (stereo not drawn)	12*	101	8	-2	71
COc1cc(/C=C/c2cc[n+](C)cc2)ccc1OCC(=O)Nc1ccc(Cl)c(Cl)c1	-2	111	75*	-1	237*
Cc1ccccc1/C=C/c1cc[n+](C)cc1	0	95	-12	-2	88
CS(=O)(=O)Nc1cccc(C2=NN(S(C)(=O)=O)C(c3ccc4c(c3)OCO4)C2)c1 (stereo not drawn)	0	111	29	-2	26*
CCOC(=O)COc1ccc2c3c(c(=O)oc2c1C)CCC3	8.1*	102	3	-1	108
N=c1sccn1CC(=O)Nc1cccc2ccccc12	-5	107	6	-3	115
COc1ccc(-c2cc(C(F)(F)F)nc(-n3cncn3)n2)cc1	11*	101	1	-2	105
Cc1ccccc1Cc1c(C)nc2nc(SCC(=O)NCCCN3CCCC3)nn2c1C	-1	105	19	-2	136*
Cc1cccc(-c2cc3nc(C)cc(NCCCN(C)C)n3n2)c1	6	87	-1	-1	99
CCN(CC)C(=O)Oc1cc(COC)nc(-c2ccccc2)n1	-3	102	3	-3	104
Cc1nc(Sc2ccccc2)c(C#N)c(C)c1[N+](=O)[O-]	8.6*	101	-4	-3	102
Cc1cc(-c2n[nH]c(=S)n2CC(C)C)cs1	8.6*	113	0	-5	99
CCc1ccc(NC(=O)CS(=O)CC(=O)Nc2ccc(N3CCOCC3)cc2)cc1 (stereo not drawn)	-1	102	1	36*	98
Oc1ccc2ccccc2c1CN1CCN(c2ccccc2F)CC1	-2	100	2	0	101
CN1CCN(S(=O)(=O)c2cccc3nsnc23)CC1	1	102	0	-2	103
Cc1ccc(/C=C2\SC(N3CCCC3)=NC2=O)cc1	1	99	1	-2	100
Cc1cc2oc(=O)cc(CN3CCCCC3)c2cc1C	2	96	0	0	97
O=S(=O)(c1ccc(-c2ccon2)s1)N1CCN(c2ccccn2)CC1	-2	100	4	79*	98
C=CCSC1=N/C(=C\c2cccnc2)C(=O)N1c1ccc(OC)cc1	3	102	-1	-4	99
Nc1c2c(nc3ccc(Br)cc13)N(c1ccccc1)CC2	1	104	6	-1	117
Cc1cc(NCc2ccccn2)n2c(nc3ccccc32)c1C#N	12*	100	-12	-2	91
CCc1sc(N(C(=O)Cc2ccccc2)c2ccccc2)nc1-c1ccccc1	-2	95	-5	-3	95
Cc1ccccc1-n1c(-c2ccoc2C)n[nH]c1=S	8.6*	103	-1	-3	106
Cc1ccc(SC[C@H](c2ccccc2)N2CCN(CC(C)C)CCC2=O)cc1	.	100	4	.	99
Clc1ccc(OCCN2CCCCC2)cc1Cl	-4	104	1	-1	102
Cn1c(=O)cc2c3c(c(N4CCCCC4)ccc31)C(=O)c1ccccc1-2	10*	100	3	1	99
Cc1cc(C)n2c3c(c(C#N)c2n1)CCCC3	7.7*	104	4	-8	104
